Assay results reported in ChEMBL document CHEMBL4699421 (RSC Med Chem, 2020).
Where a SMILES comes first, the peptide text is derived from it. [ ]: non-standard residue; d: D form. The star is where a group is joined. Cbz = O=C(OCc1ccccc1)*; Ac3c = NC1(C(=O)O)CC1

How the values were obtained:
Trypanosoma cruzi [1] = test: Trypanocidal activity against Trypanosoma cruzi Tulahuen LacZ intracellular amastigote form infected in monkey LLC-MK2 cells incubated for 72 hrs by chlorophenol red beta-D-galactopyranoside substrate based spectrophotometric assay; type: functional, organism-based; conditions: LLC-MK2, 72 h
In short: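 LLC-MK2 at 5 × 10^4 cells per mL infected with Tulahuen LacZ trypomastigotes at 5 × 10^5 per mL, 24 h at 37 °C, 5% CO2. Extracellular parasites washed off. Compounds 1.95–250 µM (DMSO) added for 72 h. […] Benznidazole as positive control, DMSO as negative.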

[2] = Cytotoxicity against human U2OS cells assessed as reduction in cell viability incubated for 72 hrs by MTT assay; type: cell-based
In short: (§1)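 Cells seeded at 5 × 10^4 cells per mL and grown 48 h (LLC-MK2 in RPMI; U2OS in high glucose DMEM). MTT 2.0 mg/mL added for 4 h, formazan dissolved in DMSO, read at 570 nm. CC50 from percent reduction versus untreated control.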

[3] = Selectivity index, ratio of CC50 for human U2OS cells assessed as reduction in cell viability incubated for 72 hrs by MTT assay to EC50 for Trypanosoma cruzi […]; type: toxicity, cell-based; conditions: read-out: Ratio CC50/EC50
[4] = Selectivity index, ratio of CC50 for monkey LLC-MK2 cells assessed as reduction in cell viability incubated for 72 hrs by MTT assay to EC50 for Trypanosoma cruzi Tulahuen LacZ intracellular amastigote form infected in monkey LLC-MK2 cells incubated for 72 hrs by chlorophenol red beta-D-galactopyranoside substrate based spectrophotometric assay; type: toxicity; conditions: read-out: Ratio CC50/EC50
[5] = Cytotoxicity against monkey LLC-MK2 cells assessed as reduction in cell viability incubated for 72 hrs by MTT assay; type: cell-based, Macaca mulatta; conditions: rhesus monkey; in short: as §1
Trypanosoma cruzi [6] = test: Trypanocidal activity against Trypanosoma cruzi Y intracellular amastigote form infected in human U2OS cells
[7] = L-Cysteine reactivity in pH 7.4 phosphate buffer assessed as decay constant; type: physicochemical
In short: (§2)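 HPLC reactivity at 37 °C in 0.05 M phosphate pH 7.4 with 1.0 mM EDTA and 5% acetonitrile, thiol glutathione or cysteine. Inhibitor solution 2.5 mM (stock). Aliquots injected over time on a 5–100% acetonitrile/water gradient with PDA detection 210–400 nm. Half-life and K from a one-phase decay fit, pseudo-first-order. Thiol-free control run for stability. Halved-concentration runs also reported.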

[8] = Glutathione reactivity in pH 7.4 phosphate buffer assessed decay constant at 1.25 mM; type: physicochemical; conditions: pH 7.4, 1250 µM; in short: as §2
[9] = L-Cysteine reactivity in pH 7.4 phosphate buffer assessed as decay constant at 1.25 mM; type: physicochemical; conditions: pH 7.4, 1250 µM; in short: as §2
Cruzipain = Cruzipain (Trypanosoma cruzi, UniProt P25779); test: Covalent inhibition of Trypanosoma cruzi cruzipain using Z-Phe-Arg-7-amidomethylcoumarin as substrate measured after 5 mins by fluorometric analysis
In short: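 Recombinant cruzain catalytic domain (no C-terminal extension), 0.15 nM, activated 20 min in 100 mM acetate pH 5.5, 300 mM NaCl, 5 mM DTT, then 2 min with inhibitor. Assay buffer adds 5% DMSO and 0.01% Triton X-100. Z-FR-AMC hydrolysis read at 355/460 nm, 37 °C, over 5 min. Wells checked for precipitation and background fluorescence.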

[10] = Glutathione reactivity in pH 7.4 phosphate buffer assessed as half life at 2.5 mM by HPLC analysis; type: physicochemical; conditions: phosphate buffer with glutathione; in short: as §2
[11] = Glutathione reactivity in pH 7.4 phosphate buffer assessed as decay constant; type: physicochemical; in short: as §2
Trypanosoma cruzi [12] = test: Trypanocidal activity against Trypanosoma cruzi […] relative to benznidazole; type: functional
[13] = L-Cysteine reactivity in pH 7.4 phosphate buffer assessed as half life at 2.5 mM by HPLC analysis; type: physicochemical; conditions: phosphate buffer with L-cysteine; in short: as §2

Chain of Cruzipain (P25779 whole entry, the tested form may be a part): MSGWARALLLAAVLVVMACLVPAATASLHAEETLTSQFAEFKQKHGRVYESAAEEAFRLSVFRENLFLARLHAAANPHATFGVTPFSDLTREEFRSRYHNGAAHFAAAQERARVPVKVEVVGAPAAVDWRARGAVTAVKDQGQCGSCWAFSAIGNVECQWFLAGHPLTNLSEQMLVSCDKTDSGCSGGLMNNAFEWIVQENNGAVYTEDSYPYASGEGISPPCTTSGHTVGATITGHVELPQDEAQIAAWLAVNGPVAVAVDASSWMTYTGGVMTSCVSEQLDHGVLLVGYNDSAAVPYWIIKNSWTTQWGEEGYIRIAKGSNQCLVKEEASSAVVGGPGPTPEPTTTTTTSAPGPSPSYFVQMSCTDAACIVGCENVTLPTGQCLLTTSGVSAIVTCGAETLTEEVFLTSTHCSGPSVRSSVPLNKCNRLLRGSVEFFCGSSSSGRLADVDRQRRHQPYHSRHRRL

SMILES: N#CCNC(=O)[C@H](Cc1ccccc1)NC(=O)OCc1ccccc1
- EC50 (Trypanosoma cruzi [1]): > 100 µM
- CC50 at 72 h [2]: > 100 µM
- selectivity ratio at 72 h [3]: > 27.8
- selectivity ratio at 72 h [4]: 1.1
- CC50 at 72 h [5]: > 100 µM
- EC50 (Trypanosoma cruzi [6]): 3.6 µM

SMILES: N#CCNC(=O)[C@H](Cc1ccccc1)NC(=O)c1ccccc1
- EC50 (Trypanosoma cruzi [1]): > 100 µM
- K [7]: 9.33 10^-2/min

SMILES: CCN(CC)C(=O)/C=C/C1(NC(=O)[C@H](Cc2ccccc2)NC(=O)OCc2ccccc2)CC1
- EC50 (Trypanosoma cruzi [1]): > 100 µM
- CC50 at 72 h [5]: > 100 µM

SMILES: CNC(=O)/C=C/C1(NC(=O)[C@H](Cc2ccccc2)NC(=O)OCc2ccccc2)CC1
- CC50 at 72 h [2]: > 100 µM
- selectivity ratio at 72 h [3]: > 8.2
- EC50 (Trypanosoma cruzi [6]): 12.1 µM

SMILES: O=C(N[C@@H](Cc1ccccc1)C(=O)Nc1cnoc1)OCc1ccccc1
- EC50 (Trypanosoma cruzi [1]): 25.8 µM
- CC50 at 72 h [2]: > 100 µM
- selectivity ratio at 72 h [3]: > 19.6
- selectivity ratio at 72 h [4]: > 3.9
- CC50 at 72 h [5]: > 100 µM
- EC50 (Trypanosoma cruzi [6]): 5.1 µM

SMILES: Cc1coc(NC(=O)[C@H](Cc2ccccc2)NC(=O)OCc2ccccc2)n1
- EC50 (Trypanosoma cruzi [1]): > 100 µM
- CC50 at 72 h [5]: > 100 µM

SMILES: CCOC(=O)/C=C/C1(NC(=O)[C@H](Cc2ccccc2)NC(=O)OCc2ccccc2)CC1
- EC50 (Trypanosoma cruzi [1]): 79.6 µM
- selectivity ratio at 72 h [4]: > 1.2
- CC50 at 72 h [5]: > 100 µM

SMILES: CC(C)C[C@H](NC(=O)c1cc(C(C)(C)C)nn1C)C(=O)N(C)N(C)C#N
- EC50 (Trypanosoma cruzi [1]): 8.4 µM
- EC50 (Trypanosoma cruzi [6]): 8.4 µM
- K [8]: 1.01 10^-2/min
- K [9]: 3.15 10^-2/min

SMILES: N#CC1(NC(=O)[C@H](Cc2ccccc2)NC(=O)OCc2ccccc2)CC1
- EC50 (Trypanosoma cruzi [1]): > 100 µM
- CC50 at 72 h [2]: 6 µM
- selectivity ratio at 72 h [3]: 4.4
- CC50 at 72 h [5]: > 100 µM
- EC50 (Trypanosoma cruzi [6]): 1 µM

SMILES: N#CC1(NC(=O)[C@H](Cc2ccccc2)NC(=O)c2ccccc2)CC1
- EC50 (Trypanosoma cruzi [1]): > 100 µM
- K [7]: 0.436 10^-2/min

SMILES: CON(C)C(=O)CNC(=O)[C@H](Cc1ccccc1)NC(=O)OCc1ccccc1
- Ki (Cruzipain): 100 µM
- EC50 (Trypanosoma cruzi [1]): > 100 µM
- CC50 at 72 h [5]: > 100 µM

SMILES: O=C(N[C@@H](Cc1ccccc1)C(=O)Nc1cnoc1)c1ccccc1
- Ki (Cruzipain): 20 µM
- CC50 at 72 h [2]: > 100 µM
- selectivity ratio at 72 h [3]: > 16.6
- EC50 (Trypanosoma cruzi [6]): 6 µM

SMILES: O=C(N[C@@H](Cc1ccccc1)C(=O)NC/C=N/O)OCc1ccccc1
- Ki (Cruzipain): 10 µM
- CC50 at 72 h [2]: > 100 µM
- EC50 (Trypanosoma cruzi [6]): > 100 µM

SMILES: O=C(N[C@@H](Cc1c[nH]c2ccccc12)C(=O)Nc1cnoc1)c1ccccc1
- Ki (Cruzipain): 10 µM
- CC50 at 72 h [2]: > 100 µM
- selectivity ratio at 72 h [3]: > 8.2
- EC50 (Trypanosoma cruzi [6]): 22.4 µM

SMILES: CN(C#N)N(C)C(=O)[C@H](Cc1ccccc1)NC(=O)OCc1ccccc1
- EC50 (Trypanosoma cruzi [1]): 21.7 µM
- CC50 at 72 h [2]: 10.2 µM
- selectivity ratio at 72 h [3]: 3.2
- selectivity ratio at 72 h [4]: 1.9
- CC50 at 72 h [5]: 42 µM
- EC50 (Trypanosoma cruzi [6]): 3.2 µM

SMILES: O=CC1(NC(=O)[C@H](Cc2ccccc2)NC(=O)OCc2ccccc2)CC1 (Cbz-Phe-[Ac3c]-aldehyde)
- EC50 (Trypanosoma cruzi [1]): > 100 µM
- CC50 at 72 h [2]: 3 µM
- selectivity ratio at 72 h [3]: 58.4
- half-life at 2500 µM [10]: 40 min
- K [11]: 1.73 10^-2/min
- CC50 at 72 h [5]: > 100 µM
- EC50 (Trypanosoma cruzi [6]): 0.1 µM
- K [7]: 3.12 10^-2/min
- fold change (FC) (Trypanosoma cruzi [12]): 10
- half-life at 2500 µM [13]: 22.2 min

SMILES: COC(=O)C1=C(C#N)NC(C)=C(C(=O)OC(C)C)C1c1cccc([N+](=O)[O-])c1 (configuration not stated) [NILVADIPINE]
- half-life at 2500 µM [10]: > 5000 min
- K [7]: 1.41 10^-2/min
